Values joined by “and” are separate entries in the source; they are usually repeats but may differ in a detail not shown here. Identical values can stand only once. Ends that are not written are not given here. Peptide text beside a SMILES is read from it. * marks the point of attachment. Dansyl = CN(C)c1cccc2c(S(=O)(=O)*)cccc12
T1: Tiam2 PDZ domain (Homo sapiens, UniProt Q8IVF5)
T1 sequence (Q8IVF5 890-976 limits assumed): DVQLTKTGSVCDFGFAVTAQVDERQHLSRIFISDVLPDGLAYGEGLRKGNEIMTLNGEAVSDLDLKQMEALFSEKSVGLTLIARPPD

T2: KP-4E-Sdc1 peptide
T2 chain: Dansyl-QEEYYA


Key:
[1] = target: Tiam1 PDZ domain (wild-type) (Homo sapiens, UniProt Q13009); format: binding; conditions: for Kd: SD; for ΔGb (free energy of binding): calculated from the dissociation constant, error by error propagation, 25 °C; for ΔΔGb: ΔΔGb = ΔGb(Core) − ΔGb(peptide); for Σ Singles: sum of the ΔΔGb of the two single-mutant peptides; for binding to the Tiam1 PDZ domain (in words): unpublished data of the authors
Sequence of Tiam1 PDZ domain (wild-type) (Q13009 841-930 limits assumed): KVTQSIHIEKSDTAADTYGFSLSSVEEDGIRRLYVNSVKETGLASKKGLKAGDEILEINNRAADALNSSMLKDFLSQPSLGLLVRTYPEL
Summary of the method: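 His6-tagged Tiam1 PDZ domain expressed in E. coli BL21(DE3), purified by nickel-chelate and size-exclusion chromatography, tag removed with rTEV. N-terminally dansylated peptides (2 or 5 μM) in 20 mM PO4, 50 mM NaCl, 0.5 mM EDTA, pH 6.8, at 25 °C; PDZ added in 20–30 steps. Anisotropy read at λex 340/λem 555 nm and fit hyperbolically. Triplicate titrations, mean Kd ± standard deviation.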

[2] = target: T1, Tiam2 PDZ domain; assay: Peptide binding to the Tiam2 PDZ domain; conditions: unpublished data of the authors
[3] = target: Model peptide; conditions: cited from earlier work
[4] = target: T2, KP-4E-Sdc1 peptide; assay: fluorescence anisotropy

| Kd [1] [µM] | ΔGb (free energy of binding) [1] [kJ/mol] | ΔΔGb [1] [kJ/mol] | Molecule | other results |
| --- | --- | --- | --- | --- |
| 60.1 ± 0.6 | -24.1 ± 0.042 | -1.67 ± 0.21 | C[C@H](NC(=O)[C@H](Cc1ccccc1)NC(=O)[C@H](Cc1ccc(O)cc1)NC(=O)[C@H](CCC(=O)O)NC(=O)[C@H](CCCCN)NC(=O)[C@H](CCC(N)=O)NC(=O)[C@H](CO)NC(=O)[C@H](CO)NS(=O)(=O)c1cccc2c(N(C)C)cccc12)C(=O)O [YP−1F–Caspr4] (Dansyl-SSQKEYFA-OH) |  |
| 40 ± 2 | -25.1 ± 0.25 | -2.72 ± 0.29 | C[C@H](NC(=O)[C@H](Cc1ccc(O)cc1)NC(=O)[C@H](Cc1ccc(O)cc1)NC(=O)[C@H](CCC(=O)O)NC(=O)[C@H](CCC(=O)O)NC(=O)[C@H](CCC(N)=O)NC(=O)[C@H](CO)NC(=O)[C@H](CO)NS(=O)(=O)c1cccc2c(N(C)C)cccc12)C(=O)O [KP−4E–Sdc1] (Dansyl-SSQEEYYA-OH) |  |
|  |  |  | NKDKEYYVCOOH [Neurexin1, reference compound] | binding to the Tiam2 PDZ domain (in words) [2]: bound the PDZ domain tightly |
| 106 ± 7 | -22.7 ± 0.29 | -0.29 ± 0.33 | C[C@H](NC(=O)[C@H](Cc1ccc(O)cc1)NC(=O)[C@H](Cc1ccccc1)NC(=O)[C@H](CCC(=O)O)NC(=O)[C@H](CCCCN)NC(=O)[C@H](CCC(N)=O)NC(=O)[C@H](CO)NC(=O)[C@H](CO)NS(=O)(=O)c1cccc2c(N(C)C)cccc12)C(=O)O [YP−2F–Sdc1] (Dansyl-SSQKEFYA-OH) |  |
| 89 ± 5 | -23.1 ± 0.25 | -0.711 ± 0.33 | CN(C)c1cccc2c(S(=O)(=O)N[C@@H](CO)C(=O)N[C@@H](CO)C(=O)N[C@@H](CCC(N)=O)C(=O)N[C@@H](CCCCN)C(=O)N[C@@H](CCC(=O)O)C(=O)N[C@@H](Cc3ccc(O)cc3)C(=O)N[C@@H](Cc3ccc(O)cc3)C(=O)N[C@@H](Cc3ccccc3)C(=O)O)cccc12 [AP0F–Caspr4] (Dansyl-SSQKEYYF-OH) |  |
|  | -26.1 ± 0.13 | -3.68 ± 0.25 | TKQEEFYACOOH [Syndecan1] | Σ Singles [1]: -2.97 ± 0.46 kJ/mol; binding to the Tiam1 PDZ domain (in words) [1]: bound the Tiam1 PDZ domain |
|  |  |  | Tiam1 PDZ (from UniProt Q13009) | Kd [3]: 112 µM |
|  | -22.5 ± 0.21 |  | SSRKEYYACOOH [Model peptide, reference compound] |  |
| 19 ± 0.4 | -26.9 ± 0.084 | -4.56 ± 0.21 | CN(C)c1cccc2c(S(=O)(=O)N[C@@H](CCC(=O)O)C(=O)N[C@@H](CC(N)=O)C(=O)N[C@@H](CCC(N)=O)C(=O)N[C@@H](CCCCN)C(=O)N[C@@H](CCC(=O)O)C(=O)N[C@@H](Cc3ccc(O)cc3)C(=O)N[C@@H](Cc3ccccc3)C(=O)N[C@@H](Cc3ccccc3)C(=O)O)cccc12 [Caspr4] (Dansyl-ENQKEYFF-OH) | binding to the Tiam2 PDZ domain (in words) [2]: bound the PDZ domain tightly; ΔΔΔGint (interaction energy, double-mutant cycle) ([1]; double-mutant cycle of evolved peptides: Core, two single mutants, double mutant): -2.13 kJ/mol and -2.13 ± 0.33 kJ/mol; Σ Singles [1]: -2.38 ± 0.38 kJ/mol; binding to the Tiam1 PDZ domain (in words) [1]: bound the Tiam1 PDZ domain |
|  |  |  | Tiam1 PDZ (protein) VTQSIHIEKSDTAADTYGFSLSSVEEDGIRRLYVNSVKETGLASKKGLKAGDEILEINNRAADALNSSML | Kd [4]: 40 µM |

Reference: paper PMC4137555 (Methods in enzymology, 2011)
